{"source": "PubChem BioAssay AID651647", "about": "(Sanford-Burnham Center for Chemical Genomics, 2012)", "note": "The whole screen tested about 360,000 compounds, of which about 220 (0.061%) were called active. Only a selection was taken, and actives are over-represented in it overall. A number with no mark means an inactive call.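 The calls were made as follows: active = GFP/RFP ratio change of at least 30% with cell ATP level not reduced by more than half and red fluorescence within 50% of control; inactive = the rest, inconclusive results apart.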"}
{"molecular_target": "Matrix metalloproteinase-14 (Homo sapiens) (UniProt P50281)", "assay": "MT1-MMP activation inhibitors, cellular reporter – HT1080 RFP-PRO-GFP cells, GFP/RFP fluorescence, primary screen (AID 651647)", "settings": "overnight, at 20 µM, hits give high values, percent of plate control window, DMSO zero", "how_it_was_run": "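Material – HT1080 RFP-PRO-GFP cells · Control set – DMSO wells and RFP-L50D-GFP cells · Incubation – overnight cell settling, then overnight compound exposure, 37 °C, 5% CO2 · Compound dosing – single-point 20 µM compound, 1% DMSO · Read-out – GFP/RFP fluorescence ratio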"}
{"smiles": "Cc1cccc(C)c1NC(=O)C(Cl)C(=O)c1ccccc1", "note": "(stereo unspecified)", "GFP/RFP ratio change": "-3.13%"}
{"smiles": "CCN(c1ccccc1)S(=O)(=O)c1ccc2[nH]c(=O)[nH]c2c1", "GFP/RFP ratio change": "-1.12%"}
{"smiles": "N#CCSc1nc2ccc(N3CCOCC3)cc2c(=O)n1CCc1ccccc1", "GFP/RFP ratio change": "9.47%"}
{"smiles": "O=C(Cn1c(-c2cscn2)nc2ccccc21)Nc1ccc(Cl)cc1", "GFP/RFP ratio change": "0.072%"}
{"smiles": "O=S1(=O)CC(N2CCN(CCO)CC2)CN1C1CCCC1", "note": "(stereo unspecified)", "GFP/RFP ratio change": "-0.753%"}
{"smiles": "COc1ccc(NC(=O)C(C)N2c3cccc4cccc(c34)S2(=O)=O)c(OC)c1", "note": "(stereo unspecified)", "GFP/RFP ratio change": "3.17%"}
{"smiles": "CC1CC(C)CN(CCCNC(=O)Cn2ncc3c([nH]c4ccccc43)c2=O)C1", "note": "(stereo unspecified)", "GFP/RFP ratio change": "-6.2%"}
{"smiles": "CCN(CC(=O)Nc1ccc(NC(C)=O)cc1)C(=O)C1CC(=O)N(c2ccc3c(c2)OCCO3)C1", "note": "(stereo unspecified)", "GFP/RFP ratio change": "1.76%"}
{"smiles": "O=C1Nc2ccccc2NC(c2ccc3c(c2)OCO3)=C1N(Cc1ccc(F)cc1)C(=O)c1ccco1", "GFP/RFP ratio change": "1.27%"}
{"smiles": "N/C(=N\\OS(=O)(=O)c1cccc([N+](=O)[O-])c1)c1ccncc1", "GFP/RFP ratio change": "1.12%"}
{"smiles": "Cc1ccc2c(c1)N(CC(=O)NCCCN1CCCCC1)C(=O)c1cccnc1O2", "GFP/RFP ratio change": "1.06%"}
{"smiles": "O=C(c1cc(Cl)cc(Cl)c1)N1CCC(=O)N(C(COCc2ccccc2)Cc2ccccc2)CC1", "note": "(stereo unspecified)", "GFP/RFP ratio change": "-5.95%"}
{"smiles": "O=C(COC(=O)c1ccc(NS(=O)(=O)c2cccs2)cc1O)Nc1ccc(F)cc1", "GFP/RFP ratio change": "4.53%"}
{"smiles": "CCOc1ccc(NC(=O)CN(C)C(=O)CSc2ccccc2)cc1OCC", "GFP/RFP ratio change": "-8.63%"}
{"smiles": "CN1c2ccc([N+](=O)[O-])cc2C(C)(C)C12C=Cc1cc(C(=O)O)ccc1O2", "note": "(stereo unspecified)", "GFP/RFP ratio change": "0.611%"}
{"smiles": "Cc1nn(C)c(Oc2ccccc2)c1CCNS(=O)(=O)c1ccc(F)cc1", "GFP/RFP ratio change": "0.853%"}
{"smiles": "CC(C)C(NC(=O)c1cccc(S(=O)(=O)N2CCOCC2)c1)C(=O)NCCc1ccccn1", "note": "(stereo unspecified)", "GFP/RFP ratio change": "-6.01%"}
{"smiles": "Nc1ccc(Nc2ccccc2)cc1", "GFP/RFP ratio change": "44% (active)"}
{"smiles": "COc1ccc2oc(C(=O)N(CC(C)C)C3CCS(=O)(=O)C3)c(C)c2c1", "note": "(stereo unspecified)", "GFP/RFP ratio change": "1.26%"}
{"smiles": "Cc1ccc(C(=O)Nc2nnc(C3=COCCO3)o2)cc1C", "GFP/RFP ratio change": "-0.926%"}
{"smiles": "O=S(=O)(/C=C/c1ccccc1)NCCc1ccccn1", "GFP/RFP ratio change": "2.57%"}
{"smiles": "O=c1cnnc(Nc2ccccc2)[nH]1", "GFP/RFP ratio change": "7.04%"}
{"smiles": "CSc1cccc(NC(=O)C2CCCN2S(=O)(=O)c2ccc3c(c2)CCC(=O)N3)c1", "note": "(stereo unspecified)", "GFP/RFP ratio change": "-0.538%"}
{"smiles": "O=C1c2ccccc2C(=O)N1CC1c2ccccc2CCN1S(=O)(=O)c1ccccc1", "note": "(stereo unspecified)", "GFP/RFP ratio change": "-1.81%"}
{"smiles": "COc1ccc(C)cc1Nc1nc(-c2c(C)[nH]c3ccccc23)cs1", "GFP/RFP ratio change": "47.3% (active)"}
{"smiles": "S=C1Nc2cc(Cl)ccc2Sc2ccccc21", "GFP/RFP ratio change": "1.33%"}
{"smiles": "CCOC(=O)C1C(C)C(C(C)(C)C)N(S(=O)(=O)c2ccc(C)cc2)C1c1ccccc1", "note": "(stereo unspecified)", "GFP/RFP ratio change": "-10.4%"}
{"smiles": "O=C(c1ccc(F)c(S(=O)(=O)N2CCOCC2)c1)N(CCc1ccccc1)Cc1ccccc1", "GFP/RFP ratio change": "-8.33%"}
{"smiles": "C=CCn1nc(C(=O)OCC)cc1-c1sc(NC(=O)c2ccccc2)nc1C", "GFP/RFP ratio change": "-9.54%"}
{"smiles": "COC1=C/C(=C/c2c(N)n3nc(CC(=O)N4CCOCC4)sc3nc2=O)C=CC1=O", "GFP/RFP ratio change": "-33.2%"}
{"smiles": "CCC(=O)N1CCCC1(C)C(=O)Nc1ccc2c(c1)CCN2C(C)=O", "note": "(stereo unspecified)", "GFP/RFP ratio change": "-0.545%"}
{"smiles": "Cc1cccc(C)c1NC(=O)C1(C)c2cccc[n+]2CC(=O)N1Cc1cccs1", "note": "(stereo unspecified)", "GFP/RFP ratio change": "-3.13%"}
{"smiles": "Cc1ccccc1S(=O)(=O)NC(=O)C1(C)CCN1C(=O)C1(c2ccc(Cl)cc2)CC1", "note": "(stereo unspecified)", "GFP/RFP ratio change": "0.579%"}
{"smiles": "COc1cc(C(=S)NCc2ccccc2)cc(Br)c1O", "GFP/RFP ratio change": "4.38%"}
{"smiles": "O=C1NC[C@H](CCCCN2C[C@H](Cc3ccc(O)cc3)N(CC3CCCCC3)C(=O)C2=O)N(CCc2ccccc2)C1=O", "GFP/RFP ratio change": "1.64%"}
{"smiles": "O=c1[nH]c2ccccc2n2c(-c3ccccc3)nnc12", "GFP/RFP ratio change": "2.93%"}
{"smiles": "CCCc1nc(-c2ccccc2O)n(-c2ccccc2)n1", "GFP/RFP ratio change": "1.17%"}
{"smiles": "N#C[C@]1(S(=O)(=O)c2ccccc2)C[C@@H]2ON=C(c3cccc(Br)c3)[C@@H]2C1", "GFP/RFP ratio change": "2.88%"}
{"smiles": "CCn1c(SCC(=O)NC2CC2)nnc1-c1ccncc1", "GFP/RFP ratio change": "1.37%"}
{"smiles": "CC1CCCCC12NC(=O)N(CC(=O)OCc1c(F)cccc1Cl)C2=O", "note": "(stereo unspecified)", "GFP/RFP ratio change": "-0.886%"}
{"smiles": "CCCCCCCCOC1OC(CO)C(O)C(O)C1NC(C)=O", "note": "(stereo unspecified)", "GFP/RFP ratio change": "0.0413%"}
{"smiles": "CCCc1c(C(=O)N/N=C(\\C)CCc2ccc(OC)cc2)nnn1-c1nonc1N", "GFP/RFP ratio change": "0.35%"}
{"smiles": "CN(CC(=O)Nc1ccccc1F)CC(=O)Nc1ccccc1Br", "GFP/RFP ratio change": "7.11%"}
{"smiles": "CC1(C)CC(=O)C(N=Nc2ccc(S(=O)(=O)N3CCCCCC3)cc2)=C(O)C1", "GFP/RFP ratio change": "3.46%"}
{"smiles": "CCOC(=O)c1c(NC(=O)CCCN2CCOCC2)sc2c1CC(C)(C)OC2", "GFP/RFP ratio change": "-2.69%"}
{"smiles": "COc1ccc(S(=O)(=O)N2CCC(C(=O)NCCC(=O)NCc3cccc(OC)c3)CC2)cc1", "GFP/RFP ratio change": "0.341%"}
{"smiles": "CC1(C(=O)NCc2ccc3c(c2)OCO3)CCN1CCc1ccccc1", "note": "(stereo unspecified)", "GFP/RFP ratio change": "2.41%"}
{"smiles": "O=C(c1ccco1)N1CCN(C(=O)C2CC(c3ccc(F)cc3)=NO2)CC1", "note": "(stereo unspecified)", "GFP/RFP ratio change": "1.83%"}
{"smiles": "CC(C)(C)Cc1c(C2CCCCC2)nc2ccc(Br)cn12", "GFP/RFP ratio change": "-6.01%"}
{"smiles": "CC[N+]1(CC)CC2=Cc3ccccc3CC2C1", "note": "(stereo unspecified)", "GFP/RFP ratio change": "0.892%"}
{"smiles": "CCCC1NC(=S)NC(C)=C1C(C)=O", "note": "(stereo unspecified)", "GFP/RFP ratio change": "5.05%"}
{"smiles": "C[C@@H]1CN([C@@H](C)CO)C(=O)c2cc(Br)cnc2O[C@@H]1CN(C)C(=O)C1CCCCC1", "GFP/RFP ratio change": "5.19%"}
{"smiles": "CN=C1C=C/C(=N/N=c2\\ccn(O)cc2C)C=C1C", "GFP/RFP ratio change": "61% (active)"}
{"smiles": "CCc1ccc(-c2cc3c(=O)n(CC(=O)NCCCN4CCN(Cc5ccccc5)CC4)nc(C)n3n2)cc1", "GFP/RFP ratio change": "-3.13%"}
{"smiles": "COc1ccc2c(c1)C=CC1(O2)N(CCO)c2ccccc2C1(C)C", "note": "(stereo unspecified)", "GFP/RFP ratio change": "52% (active)"}
{"smiles": "COCCCNC(=O)/C(C#N)=C/c1c(N2CCCCCC2)nc2ccccn2c1=O", "GFP/RFP ratio change": "-0.526%"}
{"smiles": "O=C(CSc1nc(C2CC2)nc2ccccc12)Nc1cccc(O)c1", "GFP/RFP ratio change": "-3.6%"}
{"smiles": "CC1(c2ccccc2Cl)NC(=O)N(CC(=O)NC(=O)NCc2ccco2)C1=O", "note": "(stereo unspecified)", "GFP/RFP ratio change": "-1.98%"}
{"smiles": "COc1ccccc1NC1=NC(c2ccc(Cl)cc2)N=C(N)N1", "note": "(stereo unspecified)", "GFP/RFP ratio change": "-2.9%"}
{"smiles": "Cc1cc(OC(=O)c2ccc(Cl)cc2)cc(=O)n1C", "GFP/RFP ratio change": "0.208%"}
{"smiles": "COc1ccc(C(C)C)cc1-c1ccc2nncn2c1", "GFP/RFP ratio change": "3.27%"}
{"smiles": "CCc1ccc(C2N3CC4([N+](=O)[O-])CN2CC([N+](=O)[O-])(C3)C4(C)C)cc1", "note": "(stereo unspecified)", "GFP/RFP ratio change": "-2.43%"}
{"smiles": "CCC1(C)N(O)C(C)(C)C(c2ccc(OC)cc2)=[N+]1[O-]", "note": "(stereo unspecified)", "GFP/RFP ratio change": "5.6%"}
{"smiles": "CC(=O)c1cc2c(cc1NC(=O)CN1CCCCCC1)OCO2", "GFP/RFP ratio change": "-5.12%"}
{"smiles": "O=P(O)(CP(=O)(c1ccccc1)c1ccccc1)c1ccccc1O", "GFP/RFP ratio change": "2.61%"}
{"smiles": "Cc1cc(=O)oc2c1ccc1ccccc12", "GFP/RFP ratio change": "0.0995%"}
